In ChEMBL document CHEMBL1137478, “Optimization of triarylimidazoles for Tie2: influence of conformation on potency” (Bioorg Med Chem Lett, 2007):

How the values were obtained:
Angiopoietin-1 receptor [1] = biological target: T1, Angiopoietin-1 receptor (Homo sapiens, UniProt Q02763); assay: Inhibition of Tie2
Angiopoietin-1 receptor [2] = biological target: T1, Angiopoietin-1 receptor; assay: Inhibition of Tie2 at 10 uM
[3] = biological target: Cyclin-dependent kinase 2 (Homo sapiens, UniProt P24941); assay: Inhibition of CDK2
[4] = biological target: Hepatocyte growth factor receptor (Homo sapiens, UniProt P08581); assay: Inhibition of MET
[5] = biological target: Vascular endothelial growth factor receptor 2 (Homo sapiens, UniProt P35968); assay: Inhibition of VEGFR2
[6] = biological target: Platelet-derived growth factor receptor alpha (Homo sapiens, UniProt P16234); assay: Inhibition of PDGFRalpha
[7] = biological target: Mast/stem cell growth factor receptor Kit (Homo sapiens, UniProt P10721); assay: Inhibition of KIT
[8] = biological target: RAC-alpha serine/threonine-protein kinase (Homo sapiens, UniProt P31749); assay: Inhibition of AKT1
TGF-beta receptor type-1 = biological target: T2, TGF-beta receptor type-1 (Homo sapiens, UniProt P36897)
T2 sequence (P36897 whole entry): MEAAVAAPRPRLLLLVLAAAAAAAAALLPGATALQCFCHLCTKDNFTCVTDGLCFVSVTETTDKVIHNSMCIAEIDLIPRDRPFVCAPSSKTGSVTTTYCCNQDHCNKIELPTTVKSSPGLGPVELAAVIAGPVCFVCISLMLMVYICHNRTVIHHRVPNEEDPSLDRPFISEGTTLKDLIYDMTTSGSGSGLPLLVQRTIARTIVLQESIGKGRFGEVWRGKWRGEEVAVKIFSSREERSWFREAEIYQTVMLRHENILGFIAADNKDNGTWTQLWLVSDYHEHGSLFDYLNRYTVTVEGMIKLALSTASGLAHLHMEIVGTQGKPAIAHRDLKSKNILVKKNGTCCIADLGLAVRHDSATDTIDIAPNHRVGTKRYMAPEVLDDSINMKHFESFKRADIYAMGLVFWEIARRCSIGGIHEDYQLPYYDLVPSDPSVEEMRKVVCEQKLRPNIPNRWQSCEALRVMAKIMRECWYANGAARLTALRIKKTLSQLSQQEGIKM

[9] = biological target: Macrophage colony-stimulating factor 1 receptor (Homo sapiens, UniProt P07333)
[10] = biological target: Fibroblast growth factor receptor 1 (Homo sapiens, UniProt P11362); assay: Inhibition of FGFR1
Mus musculus [11] = assay: Inhibition of bFGF-stimulated angiogenesis in Matrigel mouse model at 25 mg/kg, po after 6 days; format: functional; conditions: 144 h
Procedure, shortened: (§1)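 Mice bear Matrigel plugs in which angiogenesis is driven by bFGF; compound given as two doses. Control groups are untreated bFGF mice and mice without bFGF. Animals are killed after 6 days, and the heme content of the Matrigel plug is measured as the angiogenesis read-out.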

[12] = biological target: T3, Receptor-type tyrosine-protein kinase FLT3 (Homo sapiens, UniProt P36888); assay: Inhibition of FLT3
T3 sequence (P36888 whole entry): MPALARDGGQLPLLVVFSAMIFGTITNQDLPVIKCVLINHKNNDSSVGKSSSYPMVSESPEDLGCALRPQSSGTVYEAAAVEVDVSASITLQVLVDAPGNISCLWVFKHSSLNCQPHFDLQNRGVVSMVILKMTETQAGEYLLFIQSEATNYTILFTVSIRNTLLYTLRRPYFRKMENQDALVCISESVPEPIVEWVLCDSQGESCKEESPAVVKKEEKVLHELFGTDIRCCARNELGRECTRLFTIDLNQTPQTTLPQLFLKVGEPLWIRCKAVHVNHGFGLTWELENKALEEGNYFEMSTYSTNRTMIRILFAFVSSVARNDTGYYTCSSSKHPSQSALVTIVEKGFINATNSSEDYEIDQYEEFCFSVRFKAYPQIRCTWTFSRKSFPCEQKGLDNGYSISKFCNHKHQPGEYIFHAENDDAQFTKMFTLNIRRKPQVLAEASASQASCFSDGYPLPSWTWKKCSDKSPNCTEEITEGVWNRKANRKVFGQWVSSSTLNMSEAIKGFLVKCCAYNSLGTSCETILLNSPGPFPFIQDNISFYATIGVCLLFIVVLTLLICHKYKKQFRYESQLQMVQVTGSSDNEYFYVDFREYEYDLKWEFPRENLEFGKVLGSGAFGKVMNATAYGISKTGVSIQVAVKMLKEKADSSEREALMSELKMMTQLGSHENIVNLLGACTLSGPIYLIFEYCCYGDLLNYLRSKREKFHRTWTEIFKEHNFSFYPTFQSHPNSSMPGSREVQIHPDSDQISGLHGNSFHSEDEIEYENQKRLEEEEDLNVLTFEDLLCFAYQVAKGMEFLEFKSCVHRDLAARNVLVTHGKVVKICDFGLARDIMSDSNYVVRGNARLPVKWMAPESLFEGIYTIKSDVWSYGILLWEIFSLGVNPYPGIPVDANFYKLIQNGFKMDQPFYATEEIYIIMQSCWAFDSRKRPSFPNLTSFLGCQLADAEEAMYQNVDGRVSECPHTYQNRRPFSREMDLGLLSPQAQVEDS

Insulin receptor = Insulin receptor (Homo sapiens, UniProt P06213); assay: Inhibition of INSR
[13] = biological target: Insulin-like growth factor 1 receptor (Homo sapiens, UniProt P08069); assay: Inhibition of IGFR1
[14] = biological target: Protein kinase C beta type (Homo sapiens, UniProt P05771); assay: Inhibition of PKCbeta1
MAP kinase p38 = MAP kinase p38 (Homo sapiens, UniProt O15264+Q15759+Q16539+P53778); assay: Inhibition of mitogen-activated protein kinase p38; format: protein assay
[15] = Inhibition of GSK3; set-up: species or system Homo sapiens
[16] = biological target: Tyrosine-protein kinase ABL1 (Homo sapiens, UniProt P00519); assay: Inhibition of Abl kinase
[17] = biological target: Platelet-derived growth factor receptor beta (Homo sapiens, UniProt P09619); assay: Inhibition of PDGFRbeta
Mus musculus [18] = assay: Inhibition of bFGF-stimulated angiogenesis in Matrigel mouse model at 50 mg/kg, po after 6 days; format: functional; conditions: 144 h; procedure, shortened: as §1

T1 sequence (Q02763 whole entry): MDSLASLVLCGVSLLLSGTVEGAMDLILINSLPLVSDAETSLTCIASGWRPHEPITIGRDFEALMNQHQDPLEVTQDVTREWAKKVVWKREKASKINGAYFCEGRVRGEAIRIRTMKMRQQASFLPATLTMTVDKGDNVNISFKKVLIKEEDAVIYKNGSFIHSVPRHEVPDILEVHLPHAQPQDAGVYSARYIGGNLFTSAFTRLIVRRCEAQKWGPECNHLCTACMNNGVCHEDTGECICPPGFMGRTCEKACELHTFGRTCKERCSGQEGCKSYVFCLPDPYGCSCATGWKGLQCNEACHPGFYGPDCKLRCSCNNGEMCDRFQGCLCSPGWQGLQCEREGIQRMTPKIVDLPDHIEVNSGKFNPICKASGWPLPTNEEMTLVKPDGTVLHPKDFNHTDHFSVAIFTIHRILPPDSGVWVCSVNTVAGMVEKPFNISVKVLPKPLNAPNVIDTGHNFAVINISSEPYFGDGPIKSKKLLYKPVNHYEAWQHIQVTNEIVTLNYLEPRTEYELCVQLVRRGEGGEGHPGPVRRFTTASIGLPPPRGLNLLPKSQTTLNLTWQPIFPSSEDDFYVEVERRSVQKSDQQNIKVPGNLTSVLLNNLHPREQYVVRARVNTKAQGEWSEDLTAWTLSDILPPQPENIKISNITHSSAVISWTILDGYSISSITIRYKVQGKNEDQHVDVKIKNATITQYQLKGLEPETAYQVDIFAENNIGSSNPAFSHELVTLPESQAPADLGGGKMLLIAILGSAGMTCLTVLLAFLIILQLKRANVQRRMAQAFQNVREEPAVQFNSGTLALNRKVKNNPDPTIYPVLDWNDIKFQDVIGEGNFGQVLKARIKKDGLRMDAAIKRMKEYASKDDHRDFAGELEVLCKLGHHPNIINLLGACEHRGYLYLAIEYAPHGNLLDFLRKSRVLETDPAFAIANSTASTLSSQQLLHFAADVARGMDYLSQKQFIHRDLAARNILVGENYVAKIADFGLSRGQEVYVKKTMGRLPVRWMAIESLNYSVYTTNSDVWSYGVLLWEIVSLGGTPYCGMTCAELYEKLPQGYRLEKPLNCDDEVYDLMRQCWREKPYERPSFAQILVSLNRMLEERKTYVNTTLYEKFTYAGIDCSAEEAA
Vascular endothelial growth factor receptor 2, sequence (P35968 whole entry): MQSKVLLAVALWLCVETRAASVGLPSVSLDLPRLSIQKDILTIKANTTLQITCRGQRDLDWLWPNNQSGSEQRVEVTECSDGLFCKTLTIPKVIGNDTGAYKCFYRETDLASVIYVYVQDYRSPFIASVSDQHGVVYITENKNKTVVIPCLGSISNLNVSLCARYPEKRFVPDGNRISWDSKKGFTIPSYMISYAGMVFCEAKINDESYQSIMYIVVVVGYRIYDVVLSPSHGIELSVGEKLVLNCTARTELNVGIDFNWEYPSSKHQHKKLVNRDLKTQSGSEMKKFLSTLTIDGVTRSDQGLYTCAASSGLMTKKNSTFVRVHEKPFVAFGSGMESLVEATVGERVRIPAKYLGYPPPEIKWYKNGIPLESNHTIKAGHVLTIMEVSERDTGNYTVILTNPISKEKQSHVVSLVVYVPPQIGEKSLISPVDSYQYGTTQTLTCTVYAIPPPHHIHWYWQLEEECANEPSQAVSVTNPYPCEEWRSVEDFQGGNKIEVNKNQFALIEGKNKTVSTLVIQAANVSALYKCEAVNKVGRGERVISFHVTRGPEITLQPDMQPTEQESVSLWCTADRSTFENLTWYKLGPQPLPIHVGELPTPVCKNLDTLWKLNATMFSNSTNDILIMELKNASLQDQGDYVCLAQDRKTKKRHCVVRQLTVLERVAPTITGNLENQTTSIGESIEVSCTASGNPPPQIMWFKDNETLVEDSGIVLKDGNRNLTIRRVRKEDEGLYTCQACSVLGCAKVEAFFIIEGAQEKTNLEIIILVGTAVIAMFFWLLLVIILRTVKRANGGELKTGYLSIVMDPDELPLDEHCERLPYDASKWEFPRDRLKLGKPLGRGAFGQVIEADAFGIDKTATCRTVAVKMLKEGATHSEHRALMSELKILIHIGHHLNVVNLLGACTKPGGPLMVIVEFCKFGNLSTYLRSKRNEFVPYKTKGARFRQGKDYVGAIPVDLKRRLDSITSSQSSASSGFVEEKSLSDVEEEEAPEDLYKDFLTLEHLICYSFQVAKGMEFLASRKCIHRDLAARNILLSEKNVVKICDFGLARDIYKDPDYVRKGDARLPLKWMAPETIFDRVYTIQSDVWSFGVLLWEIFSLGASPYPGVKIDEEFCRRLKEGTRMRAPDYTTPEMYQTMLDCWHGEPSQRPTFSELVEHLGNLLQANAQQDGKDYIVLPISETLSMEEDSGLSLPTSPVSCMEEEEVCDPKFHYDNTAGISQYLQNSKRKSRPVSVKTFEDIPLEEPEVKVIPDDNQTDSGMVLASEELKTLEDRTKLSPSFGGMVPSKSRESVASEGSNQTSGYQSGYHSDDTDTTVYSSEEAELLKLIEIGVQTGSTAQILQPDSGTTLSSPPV
Fibroblast growth factor receptor 1, sequence (P11362 whole entry): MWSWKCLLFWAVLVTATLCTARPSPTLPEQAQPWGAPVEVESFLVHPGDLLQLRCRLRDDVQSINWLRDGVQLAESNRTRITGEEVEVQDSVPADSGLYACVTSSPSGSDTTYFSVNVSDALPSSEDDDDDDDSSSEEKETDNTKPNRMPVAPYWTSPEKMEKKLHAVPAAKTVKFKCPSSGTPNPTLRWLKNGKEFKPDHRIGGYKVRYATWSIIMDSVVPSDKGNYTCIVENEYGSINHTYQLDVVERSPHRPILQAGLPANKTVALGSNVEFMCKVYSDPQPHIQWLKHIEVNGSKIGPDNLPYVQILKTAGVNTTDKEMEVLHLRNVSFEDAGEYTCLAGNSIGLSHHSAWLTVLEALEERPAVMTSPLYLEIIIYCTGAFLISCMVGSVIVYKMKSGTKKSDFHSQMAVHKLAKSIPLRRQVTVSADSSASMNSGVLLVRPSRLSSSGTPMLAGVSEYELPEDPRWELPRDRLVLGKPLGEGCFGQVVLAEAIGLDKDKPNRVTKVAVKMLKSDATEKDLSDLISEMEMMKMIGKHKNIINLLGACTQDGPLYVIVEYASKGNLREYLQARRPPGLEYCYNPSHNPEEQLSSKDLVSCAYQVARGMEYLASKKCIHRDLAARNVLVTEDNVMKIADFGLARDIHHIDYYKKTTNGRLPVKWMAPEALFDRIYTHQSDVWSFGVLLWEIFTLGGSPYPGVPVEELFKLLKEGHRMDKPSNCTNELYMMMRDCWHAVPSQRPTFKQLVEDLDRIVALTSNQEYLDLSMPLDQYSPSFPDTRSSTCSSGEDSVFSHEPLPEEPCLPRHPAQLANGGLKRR
Platelet-derived growth factor receptor alpha, sequence (P16234 whole entry): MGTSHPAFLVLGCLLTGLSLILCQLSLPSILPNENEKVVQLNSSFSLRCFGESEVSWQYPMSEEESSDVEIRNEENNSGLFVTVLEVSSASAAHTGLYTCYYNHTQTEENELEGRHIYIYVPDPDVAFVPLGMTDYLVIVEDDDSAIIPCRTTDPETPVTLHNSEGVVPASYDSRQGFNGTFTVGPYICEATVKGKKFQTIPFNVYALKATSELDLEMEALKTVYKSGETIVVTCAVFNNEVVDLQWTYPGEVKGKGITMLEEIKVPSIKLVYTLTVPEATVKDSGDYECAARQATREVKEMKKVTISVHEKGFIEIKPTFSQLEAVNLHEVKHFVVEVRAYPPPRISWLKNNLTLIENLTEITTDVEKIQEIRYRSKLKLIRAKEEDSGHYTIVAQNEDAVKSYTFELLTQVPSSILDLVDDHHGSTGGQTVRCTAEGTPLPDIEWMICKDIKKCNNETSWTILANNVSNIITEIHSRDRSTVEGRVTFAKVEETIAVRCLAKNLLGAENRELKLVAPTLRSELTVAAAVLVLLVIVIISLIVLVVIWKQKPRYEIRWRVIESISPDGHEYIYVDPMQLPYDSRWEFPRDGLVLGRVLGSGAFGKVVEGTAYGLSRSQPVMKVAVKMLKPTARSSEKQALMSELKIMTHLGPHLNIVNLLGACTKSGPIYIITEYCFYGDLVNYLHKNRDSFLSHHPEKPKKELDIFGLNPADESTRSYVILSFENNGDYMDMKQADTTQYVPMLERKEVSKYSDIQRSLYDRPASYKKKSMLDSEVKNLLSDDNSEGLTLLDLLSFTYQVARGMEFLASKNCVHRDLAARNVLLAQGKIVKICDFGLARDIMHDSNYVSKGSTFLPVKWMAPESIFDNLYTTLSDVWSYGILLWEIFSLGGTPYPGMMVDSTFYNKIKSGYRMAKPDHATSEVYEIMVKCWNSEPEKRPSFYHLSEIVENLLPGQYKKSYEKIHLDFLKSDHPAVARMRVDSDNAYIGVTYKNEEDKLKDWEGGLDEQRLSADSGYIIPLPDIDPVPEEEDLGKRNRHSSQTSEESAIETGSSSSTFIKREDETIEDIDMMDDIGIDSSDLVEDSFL
Protein kinase C beta type, sequence (P05771 whole entry): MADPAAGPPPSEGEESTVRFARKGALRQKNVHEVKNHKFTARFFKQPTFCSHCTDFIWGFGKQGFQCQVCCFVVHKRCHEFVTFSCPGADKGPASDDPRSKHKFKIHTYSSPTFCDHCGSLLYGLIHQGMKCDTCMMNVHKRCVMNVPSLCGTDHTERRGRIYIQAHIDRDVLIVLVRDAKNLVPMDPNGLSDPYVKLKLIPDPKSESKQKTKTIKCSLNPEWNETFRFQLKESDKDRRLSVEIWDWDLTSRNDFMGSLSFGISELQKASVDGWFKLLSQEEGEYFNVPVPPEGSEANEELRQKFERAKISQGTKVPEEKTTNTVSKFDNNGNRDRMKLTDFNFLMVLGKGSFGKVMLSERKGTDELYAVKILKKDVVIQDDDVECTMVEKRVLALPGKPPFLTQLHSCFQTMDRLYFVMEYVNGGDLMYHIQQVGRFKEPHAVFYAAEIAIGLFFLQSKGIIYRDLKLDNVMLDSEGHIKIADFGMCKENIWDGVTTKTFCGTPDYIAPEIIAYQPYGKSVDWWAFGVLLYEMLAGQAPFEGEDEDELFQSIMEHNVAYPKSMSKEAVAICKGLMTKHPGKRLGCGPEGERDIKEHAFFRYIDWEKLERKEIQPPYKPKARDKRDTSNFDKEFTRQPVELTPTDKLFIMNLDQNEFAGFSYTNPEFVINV

Compound	IC50 (Angiopoietin-1 receptor [1]) [nM]	also measured
COc1ccc2cc(-c3[nH]c(-c4ccc(SC)cc4Cl)nc3-c3ccncc3)ccc2c1	1500	–
COc1ccc2cc(-c3[nH]c(-c4ccc(S(C)(=O)=O)cc4Cl)nc3-c3ccncc3)ccc2c1	59	–
COc1ccc2cc(-c3nc(-c4ccc([S@+](C)[O-])cc4C)[nH]c3-c3ccncc3)ccc2c1	95	–
COc1ccc2cc(-c3c(-c4ccncc4)nc(-c4ccc(S(C)(=O)=O)cc4C)n3C)ccc2c1	114	–
COc1ccc2cc(-c3[nH]c(-c4ccc(S(C)(=O)=O)cc4C)nc3-c3ccncc3)ccc2c1	40	–
COc1ccc2cc(-c3c(-c4ccncc4)nc(-c4ccc(SC)cc4C)n3C)ccc2c1	335	–
COc1ccc2cc(-c3nc(-c4ccccc4)[nH]c3-c3ccncc3)ccc2c1	–	inhibition (Angiopoietin-1 receptor [2]): 60%
COc1ccc2cc(-c3[nH]c(-c4c(Cl)cccc4Cl)nc3-c3ccncc3)ccc2c1	78	–
COc1ccc2cc(-c3[nH]c(-c4ccc([S+](C)[O-])cc4Cl)nc3-c3ccncc3)ccc2c1 (stereo not given)	51	–
COc1ccc2cc(-c3nc(-c4ccc([S+](C)[O-])cc4C)[nH]c3-c3ccncc3)ccc2c1 (stereo not given)	36	–
COc1ccc2cc(-c3nc(-c4ccc(S(C)(=O)=O)cc4)[nH]c3-c3ccncc3)ccc2c1	250	–
COc1ccc2cc(-c3nc(-c4ccc([S@@+](C)[O-])cc4C)[nH]c3-c3ccncc3)ccc2c1	22	–
COc1ccc2cc(-c3c(-c4ccncc4)nc(-c4ccc([S+](C)[O-])cc4C)n3C)ccc2c1 (stereo not given)	12	IC50 [3]: > 30000 nM; IC50 [4]: > 30000 nM; IC50 [5]: 1500 nM; IC50 [6]: > 30000 nM; IC50 [7]: > 30000 nM; IC50 [8]: > 30000 nM; IC50 (TGF-beta receptor type-1): 296 nM; IC50 [9]: 550 nM; IC50 [10]: 9700 nM; inhibition in vivo at 25 mg/kg (Mus musculus [11]): 35%; IC50 [12]: > 30000 nM; IC50 (Insulin receptor): > 30000 nM; IC50 [13]: > 30000 nM; IC50 [14]: > 30000 nM; IC50 (MAP kinase p38): 4100 nM; IC50 [15]: > 30000 nM; IC50 [16]: > 30000 nM; IC50 [17]: > 30000 nM; inhibition in vivo at 50 mg/kg (Mus musculus [18]): 80%
COc1ccc2cc(-c3[nH]c(-c4ccc(SC)cc4C)nc3-c3ccncc3)ccc2c1	1300	–

The next lines start with results.

IC50 (Angiopoietin-1 receptor [1]) [nM]	Compound	also measured
346	CCc1ccccc1-c1nc(-c2ccc3cc(OC)ccc3c2)c(-c2ccncc2)[nH]1	–
260	COc1ccc2cc(-c3nc(-c4ccccc4C(F)(F)F)[nH]c3-c3ccncc3)ccc2c1	–
157	COc1ccc2cc(-c3nc(-c4ccccc4Cl)[nH]c3-c3ccncc3)ccc2c1	–
836	COc1ccc2cc(-c3nc(-c4ccccc4C(C)C)[nH]c3-c3ccncc3)ccc2c1	–
1600	COc1ccc2cc(-c3nc(-c4ccccc4F)[nH]c3-c3ccncc3)ccc2c1	–
387	COc1ccc2cc(-c3[nH]c(-c4ccccc4C)nc3-c3ccncc3)ccc2c1	–
82	COc1ccc2cc(-c3[nH]c(-c4ccccc4Br)nc3-c3ccncc3)ccc2c1	–
